Test results: ChEMBL document CHEMBL4024769, “Synthesis and Investigation of Photophysical and Biological Properties of Novel S-Containing Bacteriopurpurinimides” (J Med Chem, 2017)
Calls of active or inactive are those of the source. The calls are words filed in the database; no cut-off is given here.

Columns and labels:
[1] = Drug uptake in spleen tumor of F1 mouse implanted with mouse S37 cells assessed as normalized fluorescence at 2.5 mg/kg, iv measured after 24 hrs post injection in presence of He-Ne laser radiation by local fluorescence spectroscopic analysis; assay type: ADME, organism-based; settings: in vivo
Procedure, shortened: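 Single iv dose of 2.5 mg/kg given to F1 mice bearing S37 sarcoma. Skin, muscle, liver, kidney, spleen and tumor taken from three animals each at 0.25, 0.5, 2, 4 and 24 h and read ex vivo by contact local fluorescence spectroscopy. He–Ne 632.8 nm excitation; 640–900 nm integral normalized to backscattered laser signal (FN).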

[2] = Phototoxicity against mouse S37 cells implanted in F1 mouse assessed as tumor growth inhibition at 2.5 mg/kg, iv preincubated for 15 mins with subsequent 150 J/cm2 irradiation measured on day 20 post irradiation relative to control; assay type: functional; settings: S37, light or radiation study, read-out: TGI
Procedure, shortened: (§1)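 S37 sarcoma mice treated on day 7 of tumor growth with compound iv; tumors 140–160 mm3 beforehand, droperidol 0.25 mg ip as anesthetic. LED irradiation at 800 ± 21 nm, 100 mW/cm2, 150 J/cm2, given 15 or 30 min after dosing. Controls got iv 0.9% NaCl. Volume = d1×d2×d3×0.52; TGI = […]×100%.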

[3] = Phototoxicity against mouse S37 cells implanted in F1 mouse assessed as tumor growth inhibition at 5 mg/kg, iv preincubated for 15 mins with subsequent 150 J/cm2 irradiation measured on day 8 post irradiation relative to control; assay type: functional; settings: S37, light or radiation study, read-out: TGI; procedure, shortened: as §1
[4] = (§2) Pro-oxidant activity in 1% cremophor EL or rose Bengal assessed as singlet oxygen radical generation by measuring photo-induced fading of 4-nitroso-N,N-dimethylaniline at 6.1 uM in presence of laser radiation and histidine measured every 5 to 10 mins in presence of singlet oxygen quencher NaN3 by absorption spectroscopy; assay type: functional
[5] = Phototoxicity against mouse S37 cells assessed as cell growth inhibition preincubated for 6 hrs with subsequent 10 J/cm2 irradiation followed by incubation in absence of compound for 24 hrs by MTT assay; assay type: functional; settings: S37, light or radiation study
Procedure, shortened: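 S37 cells treated with 0.05–28 μM compound added 24 h after plating. After 0.25–6 h incubation, cells were irradiated with a halogen lamp through a KS-19 filter (720 nm) at 21.0 ± 1.0 mW/cm2, 10 J/cm2, with or without removing the compound. MTT read 24 h later; 50% growth inhibition taken as the value, mean of three tests.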

[6] = (§3) Phototoxicity against rat Sarcoma M1 cells implanted in rat assessed as volume of tumor necrotic zones at 2.5 mg/kg, ip administered as single dose on day 11 after inoculation followed by 300 J/cm2 irradiation after 2.5 to 3 hrs measured on day 1 post photodynamic therapy (reference value: 32 +/- 6 %); assay type: functional
Procedure, shortened: (§4)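 Rat M1 sarcoma was implanted subcutaneously in the left thigh, with randomisation on day 10. A single 2.5 mg/kg ip dose was given on day 11, then 810 nm laser (0.51 W/cm2, 300 J/cm2, 10 min) after 2.5−3 h. Tumours were sectioned on days 1, 3 and 12 after PDT (controls days 12, 14, 23), five animals per point. Parenchyma and necrotic zone volumes were estimated on hematoxylin and eosin staining.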

[7] = as §3, with “of PCNA-positive cells in” for “of”, “parenchyma” for “necrotic zones”, “71” for “32”, “3” for “6”; assay type: functional
Procedure, shortened: (§5)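 Rats with M1 sarcoma implanted subcutaneously in the left thigh were randomized on day 10, 25 per group. Single ip dose of 2.5 mg/kg on day 11; laser irradiation 2.5–3 h later at 810 nm, 0.51 W/cm2, 300 J/cm2, 10 min over a 1.5 cm field. Five rats sampled per time point for H&E histology, PCNA immunohistochemistry (1:200) and tumor volume. Untreated controls; Student's test, p < 0.05.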

[8] = Phototoxicity against rat Sarcoma M1 cells implanted in rat assessed as mitotic index at 2.5 mg/kg, ip administered as single dose on day 11 after inoculation followed by 300 J/cm2 irradiation after 2.5 to 3 hrs measured on day 1 post photodynamic therapy (reference value: 1.9 +/- 0.2 %); assay type: functional; procedure, shortened: as §5
[9] = Phototoxicity against rat Sarcoma M1 cells implanted in rat assessed as apoptotic index at 2.5 mg/kg, ip administered as single dose on day 11 after inoculation followed by 300 J/cm2 irradiation after 2.5 to 3 hrs measured on day 1 post photodynamic therapy (reference value: 0.29 +/- 0.02 %); assay type: functional; procedure, shortened: as §5
[10] = Phototoxicity against rat Sarcoma M1 cells implanted in rat assessed as tumor volume at 2.5 mg/kg, ip administered as single dose on day 11 after inoculation followed by 300 J/cm2 irradiation after 2.5 to 3 hrs measured on day 3 post photodynamic therapy (reference value: 1.6 +/- 0.3 mm3); assay type: functional; procedure, shortened: as §5
[11] = (§6) Phototoxicity against rat Sarcoma M1 cells implanted in rat assessed as volume of PCNA-positive cells in tumor parenchyma at 2.5 mg/kg, ip administered as single dose on day 11 after inoculation followed by 300 J/cm2 irradiation after 2.5 to 3 hrs measured on day 3 post photodynamic therapy (reference value: 81 +/- 3%); assay type: functional
Procedure, shortened: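 Female rats bearing subcutaneous M1 sarcoma in the left thigh were randomised on day 10. They received 2.5 mg/kg ip on day 11. Laser irradiation (810 nm, 0.51 W/cm2, 300 J/cm2, 1.5 cm field, 10 min) followed 2.5−3 h later. PCNA-positive parenchyma was scored by immunohistochemistry (mouse anti-PCNA PC10, 1:200, biotin−extravidin−peroxidase) on post-PDT days 1, 3 and 12, with five animals per time point.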

[12] = Phototoxicity against rat Sarcoma M1 cells implanted in rat assessed as mitotic index at 2.5 mg/kg, ip administered as single dose on day 11 after inoculation followed by 300 J/cm2 irradiation after 2.5 to 3 hrs measured on day 3 post photodynamic therapy (reference value: 1.84 +/- 0.04%); assay type: functional; procedure, shortened: as §5
[13] = Phototoxicity against rat Sarcoma M1 cells implanted in rat assessed as tumor volume at 2.5 mg/kg, ip administered as single dose on day 11 after inoculation followed by 300 J/cm2 irradiation after 2.5 to 3 hrs measured on day 12 post photodynamic therapy (reference value: 12 +/- 3 mm3); assay type: functional; procedure, shortened: as §5
[14] = Phototoxicity against rat Sarcoma M1 cells implanted in rat assessed as volume of tumor necrotic zones at 2.5 mg/kg, ip administered as single dose on day 11 after inoculation followed by 300 J/cm2 irradiation after 2.5 to 3 hrs measured on day 12 post photodynamic therapy (reference value: 44 +/- 3%); assay type: functional; procedure, shortened: as §4
[15] = as §6, with “day 12” for “day 3”, “value: 72” for “value: 81”, “+/- 5%)” for “+/- 3%)”; assay type: functional; procedure, shortened: as §5
[16] = Phototoxicity against rat Sarcoma M1 cells implanted in rat assessed as mitotic index at 2.5 mg/kg, ip administered as single dose on day 11 after inoculation followed by 300 J/cm2 irradiation after 2.5 to 3 hrs measured on day 12 post photodynamic therapy (reference value: 1.9 +/- 0.2%); assay type: functional; procedure, shortened: as §5
Sarcoma M1 [17] = assay: (§7) Phototoxicity against rat Sarcoma M1 cells implanted in rat assessed as damage to tumor nodes at 2.5 mg/kg, ip administered as single dose on day 11 post inoculation followed by 300 J/cm2 irradiation after 2.5 to 3 hrs measured on day 2 post photodynamic therapy by hematoxylin and eosin staining based assay; assay type: functional, organism-based
Sarcoma M1 [18] = assay: as §7, with “coagulative” for “damage to”, “necrosis” for “nodes”; assay type: functional, organism-based
[19] = as §2, with “3.4” for “6.1”; assay type: functional

Compound | Drug uptake [1] | inhibition in vivo at 2.5 mg/kg [2] | inhibition in vivo at 5 mg/kg [3] | Activity [4] | CC50 [5] | Activity [6] | Activity [7] | Activity [8] | Activity [9] | Activity [10] | Activity [11] | Activity [12] | Activity [13] | Activity [14] | Activity [15] | Activity [16] | Activity (Sarcoma M1 [17]) | Activity (Sarcoma M1 [18]) | Activity [19]
CCCO/N=C(\C)c1c(C)c2cc3nc(c4c5[nH]c(cc6nc(cc1[nH]2)[C@H](C)[C@H]6CC)c(C)c5C(=O)N(OCCC)C4=O)[C@@H](CCC(=O)OC)[C@@H]3C | Active | 100% | 100% | inactive | 110 nM |  |  |  |  |  |  |  |  |  |  |  |  |  | 
CCCO/N=C(\C)c1c(C)c2cc3nc(c4c5[nH]c(cc6nc(cc1[nH]2)[C@@H](C)[C@@H]6CC)c(C)c5C(=O)N(OCCC)C4=O)[C@H](CCC(=O)NCCSSCCNC(=O)CC[C@@H]1c2nc(cc4[nH]c(cc5nc(cc6[nH]c7c2C(=O)N(OCCC)C(=O)c7c6C)[C@H](CC)[C@H]5C)c(/C(C)=N/OCCC)c4C)[C@H]1C)[C@H]3C |  |  |  |  |  | 60% | 26% | 1.2% | 0.39% | 0.59 mm3 | 38% | 1.84% | 0.44 mm3 | 71% | 39% | 1.78% | Active | Active | inactive
